Assay results from ChEMBL document CHEMBL1122426, “Radioiodine-labeled N,N-dimethyl-N'-(2-hydroxy-3-alkyl-5-iodobenzyl)-1,3-propanediamines for brain perfusion imaging” (J Med Chem, 1983).

Experiments:
Rattus norvegicus [1] = assay: Biodistribution of I-125 labeled compound in rat heart, 2 min after intravenous injection. value expressed in average % dose per organ; value may range from 2.13 to 2.96; type: ADME, organism-based; settings: in vivo
Rattus norvegicus [2] = assay: Biodistribution of I-125 labeled compound in rat brain, 2 min after intravenous injection. value expressed in average% dose per organ; value may range from 0.85 to 1.01; type: ADME, organism-based; settings: in vivo
Rattus norvegicus [3] = assay: Biodistribution of I-125 labeled compound in rat thyroid, 2 min after intravenous injection. value expressed in average % dose per organ; value may range from 0.13 to 0.19; type: ADME, organism-based, Thyroid gland; settings: in vivo
Rattus norvegicus [4] = assay: Biodistribution of I-125 labeled compound in rat lungs, 2 min after intravenous injection. value expressed in average % dose per organ; value may range from 31.6 to 34.0; type: ADME, organism-based, Lung; settings: in vivo
Rattus norvegicus [5] = assay: Biodistribution of I-125 labeled compound in rat heart, 1 hr after intravenous injection. value expressed in average % dose per organ; value may range from 2.29 to 2.35; type: ADME, organism-based; settings: in vivo
Rattus norvegicus [6] = assay: Biodistribution of I-125 labeled compound in rat blood, 1 hr after intravenous injection. value expressed in average % dose per organ; value may range from 1.64 to 1.91; type: ADME, organism-based; settings: in vivo
[7] = The protein binding ability of compound was expressed in Percent free; type: ADME; settings: read-out: % free
Procedure, shortened: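 Binding to pooled human serum was measured by equilibrium dialysis. 0.4 mL serum and 0.4 mL 0.15 M phosphate buffer, pH 7.4, were separated by a membrane, and 0.025 μCi radiolabeled diamine was added on the buffer side. Cells were rotated at 37 °C for 18 h, and aliquots from both sides were weighed and counted. % free = buffer/serum radioactivity concentration ratio × 100. The membrane was also counted.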

Rattus norvegicus [8] = assay: Biodistribution of I-125 labeled compound in rat brain, 1 hr after intravenous injection. value expressed in average % dose per organ; value may range from 0.95 to 1.00; type: ADME, organism-based; settings: in vivo
Rattus norvegicus [9] = species on record: Rattus norvegicus; assay: Distribution coefficient at pH 7.0 in rat; type: ADME, organism-based
Procedure, shortened: (§1)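 Octanol/buffer partition: I-125 labeled diamine mixed with 3 g each of 1-octanol and 0.1 M phosphate buffer at pH 7.0 or 7.4, vortexed 3× 1 min, centrifuged 5 min. Two 0.5 g samples of each layer counted. Value is cpm/g octanol over cpm/g buffer, usually repeated three times.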

Rattus norvegicus [10] = assay: Biodistribution of I-125 labeled compound in rat muscle, 2 min after intravenous injection. value expressed in average % dose per organ; value may range from 5.95 to 6.51; type: ADME, organism-based, Muscle tissue; settings: in vivo
Rattus norvegicus [11] = species on record: Rattus norvegicus; assay: Distribution coefficient at pH 7.4 in rat; type: ADME, organism-based; procedure, shortened: as §1
Rattus norvegicus [12] = assay: Biodistribution of I-125 labeled compound in rat thyroid, 1 hr after intravenous injection. value expressed in average% dose per organ; value may range from 0.19 to 0.25; type: ADME, organism-based, Thyroid gland; settings: in vivo
Rattus norvegicus [13] = assay: Biodistribution of I-125 labeled compound in rat blood, 2 min after intravenous injection. value expressed in average % dose per organ; value may range from 3.95 to 6.09; type: ADME, organism-based; settings: in vivo
Rattus norvegicus [14] = assay: Biodistribution of I-125 labeled compound in rat […] ratio, 1 hr after intravenous injection. value expressed in % dose per gram ratio; type: ADME, organism-based; settings: in vivo
Rattus norvegicus [15] = assay: Biodistribution of I-125 labeled compound in rat muscle, 1 hr after intravenous injection. value expressed in average % dose per organ; value may range from 11.0 to 15. 8; type: ADME, organism-based, Muscle tissue; settings: in vivo
Rattus norvegicus [16] = assay: Biodistribution of I-125 labeled compound in rat brain to blood ratio, 2 min after intravenous injection. value expressed in % dose per gram ratio; type: ADME, organism-based
Procedure, shortened: (§2)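 Rats given I-125 diamine iv; tissue activity at 2 min or 1 h compared with diluted injected-dose aliquots. % dose per gram approximated as % dose per organ divided by mean organ weight (brain 1.65 g; blood 18 g). Ratio taken from the per-gram values.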

Rattus norvegicus [17] = assay: Biodistribution of I-125 labeled compound in rat liver, 1 hr after intravenous injection. value expressed in average % dose per organ; value may range from 11.0 to 13.4; type: ADME, organism-based; settings: in vivo
Rattus norvegicus [18] = assay: Biodistribution of I-125 labeled compound in rat lungs, 1 hr after intravenous injection. value expressed in average % dose per organ; value may range from 15.1 to 17.1; type: ADME, organism-based, Lung; settings: in vivo
Rattus norvegicus [19] = assay: Biodistribution of I-125 labeled compound in rat liver, 2 min after intravenous injection. value expressed in average % dose per organ; value may range from 12.3 to 15.0; type: ADME, organism-based; settings: in vivo
Rattus norvegicus [20] = assay: Biodistribution of I-125 labeled compound in rat heart, 2 min after intravenous injection. value expressed in average % dose per organ; type: ADME, organism-based; settings: in vivo
Rattus norvegicus [21] = assay: Biodistribution of I-125 labeled compound in rat heart, 1 hr after intravenous injection. value expressed in average % dose per organ; type: ADME, organism-based; settings: in vivo
Rattus norvegicus [22] = assay: Biodistribution of I-125 labeled compound in rat brain to blood ratio, 1 hr after intravenous injection. value expressed in % dose per gram ratio; type: ADME, organism-based; procedure, shortened: as §2
Rattus norvegicus [23] = assay: Biodistribution of I-125 labeled compound in rat lungs, 2 min after intravenous injection. value expressed in average % dose per organ; type: ADME, organism-based, Lung; settings: in vivo
Rattus norvegicus [24] = assay: Biodistribution of I-125 labeled compound in rat blood, 2 min after intravenous injection. value expressed in average % dose per organ; type: ADME, organism-based; settings: in vivo
Rattus norvegicus [25] = assay: Biodistribution of I-125 labeled compound in rat thyroid, 1 hr after intravenous injection. value expressed in average % dose per organ; type: ADME, organism-based, Thyroid gland; settings: in vivo
Rattus norvegicus [26] = assay: Biodistribution of I-125 labeled compound in rat lungs, 1 hr after intravenous injection. value expressed in average % dose per organ; type: ADME, organism-based, Lung; settings: in vivo
Rattus norvegicus [27] = assay: Biodistribution of I-125 labeled compound in rat liver, 2 min after intravenous injection. value expressed in average % dose per organ; type: ADME, organism-based; settings: in vivo
Rattus norvegicus [28] = assay: Biodistribution of I-125 labeled compound in rat blood, 1 hr after intravenous injection. value expressed in average % dose per organ; type: ADME, organism-based; settings: in vivo
Rattus norvegicus [29] = assay: Biodistribution of I-125 labeled compound in rat thyroid, 2 min after intravenous injection. value expressed in average % dose per organ; type: ADME, organism-based, Thyroid gland; settings: in vivo
Rattus norvegicus [30] = assay: Biodistribution of I-125 labeled compound in rat liver, 1 hr after intravenous injection. value expressed in average % dose per organ; type: ADME, organism-based; settings: in vivo
Rattus norvegicus [31] = assay: Biodistribution of I-125 labeled compound in rat brain, 1 hr after intravenous injection. value expressed in average % dose per organ; type: ADME, organism-based; settings: in vivo
Rattus norvegicus [32] = assay: Biodistribution of I-125 labeled compound in rat muscle, 2 min after intravenous injection. value expressed in average % dose per organ; type: ADME, organism-based, Muscle tissue; settings: in vivo
Rattus norvegicus [33] = assay: Biodistribution of I-125 labeled compound in rat muscle, 1 hr after intravenous injection. value expressed in average % dose per organ; type: ADME, organism-based, Muscle tissue; settings: in vivo
Rattus norvegicus [34] = assay: Biodistribution of I-125 labeled compound in rat brain, 2 min after intravenous injection. value expressed in average % dose per organ; type: ADME, organism-based; settings: in vivo
Rattus norvegicus [35] = assay: Biodistribution of I-125 labeled compound in rat thyroid, 1 hr after intravenous injection. value expressed in average % dose per organ; value may range from 0.16 to 0.26; type: ADME, organism-based, Thyroid gland; settings: in vivo
Rattus norvegicus [36] = assay: Biodistribution of I-125 labeled compound in rat liver, 2 min after intravenous injection. value expressed in average % dose per organ; value may range from 6.36 to 14.2; type: ADME, organism-based; settings: in vivo
Rattus norvegicus [37] = assay: Biodistribution of I-125 labeled compound in rat blood, 1 hr after intravenous injection. value expressed in average % dose per organ; value may range from 0.99 to 1.37; type: ADME, organism-based; settings: in vivo
Rattus norvegicus [38] = assay: Biodistribution of I-125 labeled compound in rat blood, 2 min after intravenous injection. value expressed in average % dose per organ; value may range from 2.74 to 5.33; type: ADME, organism-based; settings: in vivo
Rattus norvegicus [39] = assay: Biodistribution of I-125 labeled compound in rat heart, 2 min after intravenous injection. value expressed in average % dose per organ; value may range from 2.20 to 3.07; type: ADME, organism-based; settings: in vivo
Rattus norvegicus [40] = assay: Biodistribution of I-125 labeled compound in rat brain, 2 min after intravenous injection. value expressed in average % dose per organ; value may range from 1.45 to 1.89; type: ADME, organism-based; settings: in vivo
Rattus norvegicus [41] = assay: Biodistribution of I-125 labeled compound in rat muscle, 1 hr after intravenous injection. value expressed in average % dose per organ; value may range from 11.3 to 17.1; type: ADME, organism-based, Muscle tissue; settings: in vivo
Rattus norvegicus [42] = assay: Biodistribution of I-125 labeled compound in rat muscle, 2 min after intravenous injection. value expressed in average % dose per organ; value may range from 4.59 to 12.0; type: ADME, organism-based, Muscle tissue; settings: in vivo
Rattus norvegicus [43] = assay: Biodistribution of I-125 labeled compound in rat heart, 1 hr after intravenous injection. value expressed in average % dose per organ; value may range from 1.12 to 1.86; type: ADME, organism-based; settings: in vivo
Rattus norvegicus [44] = assay: Biodistribution of I-125 labeled compound in rat brain, 1 hr after intravenous injection. value expressed in average % dose per organ; value may range from 1.51 to 2.17; type: ADME, organism-based; settings: in vivo
Rattus norvegicus [45] = assay: Biodistribution of I-125 labeled compound in rat lungs, 1 hr after intravenous injection. value expressed in average % dose per organ; value may range from 11.5 to 26.1; type: ADME, organism-based, Lung; settings: in vivo
Rattus norvegicus [46] = assay: Biodistribution of I-125 labeled compound in rat liver, 1 hr after intravenous injection. value expressed in average % dose per organ; value may range from 7.32 to 10.1; type: ADME, organism-based; settings: in vivo
Rattus norvegicus [47] = assay: Biodistribution of I-125 labeled compound in rat lungs, 2 min after intravenous injection. value expressed in average % dose per organ; value may range from 24.6 to 42.2; type: ADME, organism-based, Lung; settings: in vivo
Rattus norvegicus [48] = assay: Biodistribution of I-125 labeled compound in rat thyroid, 2 min after intravenous injection. value expressed in average % dose per organ; value may range from 0.15 to 0.25; type: ADME, organism-based, Thyroid gland; settings: in vivo

CN(C)CCCNCc1cc(I)cc(C2CCCCC2)c1O
Average dose per organ (Rattus norvegicus [1]): 2.51%
Average dose per organ (Rattus norvegicus [2]): 0.94%
Average dose per organ (Rattus norvegicus [3]): 0.16%
Average dose per organ (Rattus norvegicus [4]): 33%
Average dose per organ (Rattus norvegicus [5]): 2.33%
Average dose per organ (Rattus norvegicus [6]): 1.74%
fraction unbound [7]: 0.0517
Average dose per organ (Rattus norvegicus [8]): 0.97%
Distribution coefficient (Rattus norvegicus [9]): 260
Average dose per organ (Rattus norvegicus [10]): 6.17%
Distribution coefficient (Rattus norvegicus [11]): 468
Average dose per organ (Rattus norvegicus [12]): 0.22%
Average dose per organ (Rattus norvegicus [13]): 5.3%
Ratio (Rattus norvegicus [14]): 5.99%
Average dose per organ (Rattus norvegicus [15]): 13.4%
Ratio (Rattus norvegicus [16]): 1.91%
Average dose per organ (Rattus norvegicus [17]): 12.4%
Average dose per organ (Rattus norvegicus [18]): 16.3%
Average dose per organ (Rattus norvegicus [19]): 13.8%

CN(C)CCCNCc1cc(I)cc(C(C)(C)C)c1O
Average dose per organ (Rattus norvegicus [20]): 3.16%
Average dose per organ (Rattus norvegicus [21]): 1.33%
fraction unbound [7]: 0.0607
Ratio (Rattus norvegicus [22]): 6.43%
Average dose per organ (Rattus norvegicus [23]): 28.2%
Average dose per organ (Rattus norvegicus [24]): 4.16%
Distribution coefficient (Rattus norvegicus [9]): 522
Average dose per organ (Rattus norvegicus [25]): 0.2%
Average dose per organ (Rattus norvegicus [26]): 15.4%
Average dose per organ (Rattus norvegicus [27]): 11.7%
Distribution coefficient (Rattus norvegicus [11]): 1390
Average dose per organ (Rattus norvegicus [28]): 2.79%
Average dose per organ (Rattus norvegicus [29]): 0.17%
Average dose per organ (Rattus norvegicus [30]): 7.38%
Ratio (Rattus norvegicus [16]): 4.31%
Average dose per organ (Rattus norvegicus [31]): 1.67%
Average dose per organ (Rattus norvegicus [32]): 6.44%
Average dose per organ (Rattus norvegicus [33]): 14.1%
Average dose per organ (Rattus norvegicus [34]): 1.67%

CCCc1cc(I)cc(CNCCCN(C)C)c1O
Average dose per organ (Rattus norvegicus [35]): 0.21%
Average dose per organ (Rattus norvegicus [36]): 9.54%
Average dose per organ (Rattus norvegicus [37]): 1.15%
Average dose per organ (Rattus norvegicus [38]): 4.09%
fraction unbound [7]: 0.159
Average dose per organ (Rattus norvegicus [39]): 2.67%
Average dose per organ (Rattus norvegicus [40]): 1.71%
Ratio (Rattus norvegicus [22]): 16.7%
Average dose per organ (Rattus norvegicus [41]): 14.6%
Distribution coefficient (Rattus norvegicus [9]): 44.8
Average dose per organ (Rattus norvegicus [42]): 7.44%
Distribution coefficient (Rattus norvegicus [11]): 176
Average dose per organ (Rattus norvegicus [43]): 1.49%
Average dose per organ (Rattus norvegicus [44]): 1.79%
Ratio (Rattus norvegicus [16]): 4.49%
Average dose per organ (Rattus norvegicus [45]): 16.1%
Average dose per organ (Rattus norvegicus [46]): 8.01%
Average dose per organ (Rattus norvegicus [47]): 33%
Average dose per organ (Rattus norvegicus [48]): 0.17%
